Test results reported in ChEMBL document CHEMBL6083216, “Rational design and in vitro testing of new urease inhibitors to prevent urinary catheter blockage” (RSC Med Chem, 2024).

How the values were obtained:
[1] = Inhibition of Proteus mirabilis B4 urease activity using urea as substrate incubated for 30 mins by absorbance based assay
In short: (§1)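 Berthelot ammonia assay with whole-cell P. mirabilis B4, grown overnight in LB at 37 °C, pelleted and resuspended in PBS (0.004 mg mL−1 in phosphate buffer). Cells incubated with compound (10-fold dilutions) and 50 mM urea for 30 min at 37 °C. Phenol/nitroprusside and NaOH/hypochlorite reagents added, 30 min at 37 °C, A636 read. Activity normalised to controls; IC50 by non-linear regression; n = 6.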

Proteus mirabilis [2] = test: Potency index, ratio of acetohydroxamic acid IC50 to test compound IC50 for inhibition of Proteus mirabilis B4 urease activity using urea as substrate incubated for 30 mins by absorbance based assay; in short: as §1
Proteus mirabilis [3] = test: Antibacterial activity against Proteus mirabilis assessed as inhibition of bacterial growth incubated for 18 hrs by absorbance based plate reader analysis; format: functional, organism-based
In short: (§2)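 Broth microdilution in LB: compound in sterile water with 5% (v/v) DMSO, two-fold serial dilutions; subculture at 1 × 10^6 CFU mL−1 added. 37 °C for 18 h, shaken 10 s before each OD600 reading taken at intervals. MIC read visually at 18 h and from growth curves as lowest concentration inhibiting growth. Wells with broth only and with bacteria only as controls.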

Escherichia coli = test: Antibacterial activity against Escherichia coli NSM59 assessed as inhibition of bacterial growth incubated for 18 hrs by absorbance based plate reader analysis; format: functional, organism-based; in short: as §2
[4] = Hemolytic activity in human erythrocytes at 0.080 to 5 mM incubated for 1 hrs by absorbance based assay; format: toxicity, cell-based; conditions: erythrocyte, 5000 µM, dose 0.08-5 mM
In short: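 Pooled heparinised whole blood from three donors; erythrocytes washed three times in saline and diluted to 1% (v/v). Incubated with compound (5–0.08 mM, serial dilution of a 10 mM stock with 1% DMSO in PBS) for 1 h at 37 °C with rotation. Saline and 1% triton as controls. Supernatant absorbance read at 404 nm; % haemolysis relative to lysed cells.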

HepG2 [5] = test: Cytotoxicity against human HepG2 cells assessed as effect on cell survival at 10 mM measured within 24 hrs by MTT assay; format: toxicity, cell-based; conditions: hepg2, 24 h, 10000 µM
In short: (§3)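 HepG2 cells in complete DMEM at 37 °C, 5% CO2, seeded at 1 × 10^4 cells per well. Compounds diluted serially from 10 mM with 1% DMSO in DMEM; 24 h exposure. MTT (1 mg mL−1) for 60 min at 37 °C, dissolved in isopropanol, absorbance read at 590 nm (reference 620 nm). % survival relative to untreated cells; three biological repeats.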

HepG2 [6] = test: Cytotoxicity against human HepG2 cells assessed as effect on cell survival at <1.25 mM measured for 24 hrs by MTT assay; format: toxicity, cell-based; conditions: hepg2, 24 h, 1250 µM; in short: as §3

NC(=S)Nc1ccccc1 [PHENYLTHIOUREA]
IC50 [1]: 9.66 10^-6mol/dm3
Ratio IC50 (Proteus mirabilis [2]): 0.002

S=C(NCc1cccnc1)NCc1cccnc1
Activity (Proteus mirabilis [3]): Moderate_effect
IC50 [1]: 1.4 10^-6mol/dm3
Ratio IC50 (Proteus mirabilis [2]): 26.1
Activity (Escherichia coli): Moderate_effect
Activity [4]: Non-toxic
Activity (HepG2 [5]): Toxic
Activity (HepG2 [6]): Non-toxic

CC(=O)NO [ACETOHYDROXAMIC ACID]
Activity (Proteus mirabilis [3]): Moderate_effect
IC50 [1]: 3.66 10^-5mol/dm3
Activity (Escherichia coli): Moderate_effect
Activity [4]: Non-toxic
Activity (HepG2 [5]): Toxic
Activity (HepG2 [6]): Non-toxic

O=c1c(O)c(-c2ccc(O)c(O)c2)oc2cc(O)cc(O)c12 [QUERCETIN]
IC50 [1]: 8.66 10^-7mol/dm3
Ratio IC50 (Proteus mirabilis [2]): 0.001

NC(=S)NCc1ccccc1
IC50 [1]: 2.27 10^-5mol/dm3
Ratio IC50 (Proteus mirabilis [2]): 1.61
